What was measured:
GABAA Cl– channels = conditions: binding displacement assay; cited from earlier work
[1] = tested on: neurons from Kcnt1^L/L mice; conditions: brain slices, 10 μM; cited from earlier work
[2] = Metabolic stability in mouse liver microsomes; assay type: in vitro ADME; conditions: multiple time points
Maxi-K (Slo1 α1/β3) = Maxi-K (Slo1 α1/β3) (Homo sapiens, UniProt Q12791); assay: Tl+ flux assay in HEK-293 cells expressing Maxi-K; assay type: cell-based; conditions: CRC
WT human SLACK = molecular target: T1, WT human SLACK (Homo sapiens, UniProt Q5JUK3); assay: Tl+ flux assay in HEK-293 cells stably expressing WT human SLACK; assay type: cell-based; conditions: CRC; IC50 for compounds of mode Inh (also cells printed Inactive)
T1 sequence (Q5JUK3 1-1235 isoform Q5JUK3-3): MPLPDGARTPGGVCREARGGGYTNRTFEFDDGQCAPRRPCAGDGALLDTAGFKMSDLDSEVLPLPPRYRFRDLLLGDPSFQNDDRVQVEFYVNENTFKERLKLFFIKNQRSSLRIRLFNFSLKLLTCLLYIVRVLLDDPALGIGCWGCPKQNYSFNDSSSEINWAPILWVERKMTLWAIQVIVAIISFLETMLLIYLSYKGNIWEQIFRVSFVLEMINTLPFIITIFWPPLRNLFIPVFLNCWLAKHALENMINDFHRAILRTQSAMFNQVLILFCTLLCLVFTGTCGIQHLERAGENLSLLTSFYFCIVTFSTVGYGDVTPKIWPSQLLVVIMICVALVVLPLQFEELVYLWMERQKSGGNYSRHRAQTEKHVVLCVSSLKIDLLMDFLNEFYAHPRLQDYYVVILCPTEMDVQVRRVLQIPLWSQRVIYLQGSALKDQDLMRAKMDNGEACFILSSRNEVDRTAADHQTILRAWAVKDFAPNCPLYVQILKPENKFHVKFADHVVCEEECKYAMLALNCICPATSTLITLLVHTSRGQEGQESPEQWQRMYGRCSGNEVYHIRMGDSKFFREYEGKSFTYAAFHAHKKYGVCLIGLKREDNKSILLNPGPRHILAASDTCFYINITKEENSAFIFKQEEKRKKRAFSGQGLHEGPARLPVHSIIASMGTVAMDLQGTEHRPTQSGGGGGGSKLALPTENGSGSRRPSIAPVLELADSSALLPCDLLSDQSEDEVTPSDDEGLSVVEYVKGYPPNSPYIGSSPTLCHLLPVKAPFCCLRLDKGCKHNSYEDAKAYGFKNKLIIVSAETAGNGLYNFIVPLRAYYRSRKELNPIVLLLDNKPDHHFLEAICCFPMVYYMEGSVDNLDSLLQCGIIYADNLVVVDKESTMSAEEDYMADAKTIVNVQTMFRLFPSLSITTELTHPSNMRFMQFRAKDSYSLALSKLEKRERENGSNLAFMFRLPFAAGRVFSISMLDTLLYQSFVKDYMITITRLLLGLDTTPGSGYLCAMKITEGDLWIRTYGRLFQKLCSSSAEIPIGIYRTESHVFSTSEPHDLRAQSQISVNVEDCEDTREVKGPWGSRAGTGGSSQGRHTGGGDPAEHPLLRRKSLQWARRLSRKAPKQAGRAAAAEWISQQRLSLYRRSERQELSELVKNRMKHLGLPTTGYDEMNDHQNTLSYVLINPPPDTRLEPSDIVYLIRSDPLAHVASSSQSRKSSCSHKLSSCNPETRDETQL
Summary of the method: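 Stably transfected HEK-293 cells expressing wild-type human SLACK; thallium flux read-out. IC50 or EC50 taken from concentration-response curves, and each compound classed as inhibitor, activator or not active. Efficacy is the response amplitude at 30 μM test compound, as a percentage of the maximum response to a reference SLACK inhibitor (for inhibitors) or loxapine (for activators).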

Maxi-K (Slo1 α1/β3), sequence (Q12791 whole entry, species assumed): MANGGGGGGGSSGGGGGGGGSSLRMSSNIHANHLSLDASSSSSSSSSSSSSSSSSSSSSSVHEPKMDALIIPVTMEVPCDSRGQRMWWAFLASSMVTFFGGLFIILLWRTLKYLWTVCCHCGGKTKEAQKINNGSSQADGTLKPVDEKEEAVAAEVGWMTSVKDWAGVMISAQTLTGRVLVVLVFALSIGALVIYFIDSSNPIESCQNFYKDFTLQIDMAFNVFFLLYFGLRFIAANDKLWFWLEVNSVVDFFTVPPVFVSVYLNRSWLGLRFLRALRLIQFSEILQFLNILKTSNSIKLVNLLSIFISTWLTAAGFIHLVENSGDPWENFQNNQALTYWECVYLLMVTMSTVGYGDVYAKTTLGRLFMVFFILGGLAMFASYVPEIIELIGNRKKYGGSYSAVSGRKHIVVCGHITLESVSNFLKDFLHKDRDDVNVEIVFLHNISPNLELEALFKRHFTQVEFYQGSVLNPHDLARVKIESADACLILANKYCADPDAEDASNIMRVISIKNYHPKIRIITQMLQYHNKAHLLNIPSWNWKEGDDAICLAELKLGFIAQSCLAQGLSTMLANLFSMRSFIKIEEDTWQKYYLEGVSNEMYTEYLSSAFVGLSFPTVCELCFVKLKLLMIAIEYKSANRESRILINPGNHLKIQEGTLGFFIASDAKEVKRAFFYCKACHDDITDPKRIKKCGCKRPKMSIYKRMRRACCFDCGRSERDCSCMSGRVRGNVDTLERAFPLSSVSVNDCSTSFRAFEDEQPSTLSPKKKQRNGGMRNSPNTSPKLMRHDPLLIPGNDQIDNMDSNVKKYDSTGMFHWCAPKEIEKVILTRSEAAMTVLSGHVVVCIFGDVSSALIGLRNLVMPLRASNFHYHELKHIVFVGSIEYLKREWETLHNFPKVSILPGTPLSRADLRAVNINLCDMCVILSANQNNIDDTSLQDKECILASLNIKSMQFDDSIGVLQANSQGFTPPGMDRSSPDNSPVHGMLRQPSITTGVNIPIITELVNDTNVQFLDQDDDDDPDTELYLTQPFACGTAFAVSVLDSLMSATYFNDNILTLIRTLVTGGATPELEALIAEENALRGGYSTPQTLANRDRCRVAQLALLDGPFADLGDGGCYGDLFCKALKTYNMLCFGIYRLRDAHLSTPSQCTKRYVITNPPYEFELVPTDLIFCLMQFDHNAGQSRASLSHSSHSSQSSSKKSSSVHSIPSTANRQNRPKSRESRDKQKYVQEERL
Maxi-K (Slo1 α1/β3), sequence (Q9NPA1 whole entry partner, species assumed): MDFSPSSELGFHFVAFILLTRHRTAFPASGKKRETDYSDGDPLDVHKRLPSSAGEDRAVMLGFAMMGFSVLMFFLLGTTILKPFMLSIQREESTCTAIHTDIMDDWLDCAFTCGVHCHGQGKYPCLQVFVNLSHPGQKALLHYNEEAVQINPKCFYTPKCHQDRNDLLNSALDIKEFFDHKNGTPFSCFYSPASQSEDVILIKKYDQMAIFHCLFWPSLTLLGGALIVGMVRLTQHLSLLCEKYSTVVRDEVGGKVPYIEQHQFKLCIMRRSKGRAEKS

Row | SMILES | displacement at GABAA Cl– channels (GABAA Cl– channels) [%] | firing in neurons [1] | predicted hepatic clearance (CLHEP) [2] [L/h/kg] | Maxi-K (Slo1 α1/β3) IC50 (Maxi-K (Slo1 α1/β3)) | IC50 / EC50 (WT human SLACK) [µM]
1 | C[C@H](NC(=O)c1cc(C(F)(F)F)nn1C)c1nc(-c2ccnc(C(F)(F)F)c2)no1 [Compound 3] | 74 | significant reduction in the firing | – | – | –
2 | O=S(=O)(c1cccc2cccnc12)N1CC(c2nc(-c3ccc(F)cc3)no2)C1 [Compound 121, 3-(4-Fluorophenyl)-5-(1-(quinolin-8-ylsulfonyl)azetidin-3-yl)-1,2,4-oxadiazole] | – | – | 4.5 | inactive | 7.4
